Tests used:
[1] = test system: Leishmania donovani; assay: Antileishmanial activity against promastigote form of Leishmania donovani LV82 infected in BALB/c mouse assessed as reduction in liver parasitemia at 10 mg/kg/day, po administered for 5 days relative to untreated control; type: functional; set-up: scale not given: the % may be the effect or the level left
How it was run: (§1)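 Female BALB/c mice infected with L. donovani; treated daily for five days starting one week post infection, test agent ip in water, miltefosine orally at 10 mg/kg/day; liver parasitemia counted microscopically two weeks post infection; % reduction versus infected untreated controls; groups of four, mean ± SD; P<0.05 versus untreated.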

[2] = test system: Mus musculus; assay: Gastrointestinal toxicity in BALB/c mouse assessed as black and swollen intestine at 30 mg/kg, ip measured within 24 hrs by necroscopic analysis; type: organism-based; set-up: dose 30 mg/kg, route intraperitoneal; settings: in vivo
[3] = test system: J774; assay: Cytotoxicity against mouse J774 cells; type: cell-based
How it was run: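 J774 macrophages exposed to compounds; IC50 reported in nM as mean ± SD of at least three determinations.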

[4] = test system: Leishmania donovani; assay: Antileishmanial activity against amastigote form of Leishmania donovani LV82 expressing beta-lactamase infected in CD1 mouse macrophages after 72 hrs by nitrocefin-based spectrophotometric analysis; type: functional, organism-based; settings: LV82, 72 h
How it was run: (§2)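 Intracellular amastigotes in macrophages; absorbance read-out with uninfected and infected control wells; IC50 from dose–response curves; mean ± SD of at least three determinations, each run in triplicate.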

[5] = Selectivity index, ratio of IC50 for mouse J774 cells to IC50 for Leishmania donovani; type: toxicity, cell-based; settings: J774 cells versus Leishmania donovani, read-out: Ratio IC50
How it was run: (§3)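 SI calculated as IC50 against J774 macrophages divided by IC50 against intracellular Leishmania, each IC50 from mean of at least three determinations.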

[6] = Selectivity index, ratio of IC50 for mouse J774 cells to IC50 for Leishmania amazonensis; type: toxicity, cell-based; settings: J774 cells versus Leishmania amazonensis, read-out: Ratio IC50; how it was run: as §3
[7] = test system: Mus musculus; assay: Gastrointestinal toxicity in BALB/c mouse assessed as black and swollen stomach at 30 mg/kg, ip measured within 24 hrs by necroscopic analysis; type: organism-based; set-up: dose 30 mg/kg, route intraperitoneal; settings: in vivo
[8] = test system: Mus musculus; assay: Gastrointestinal toxicity in BALB/c mouse assessed as black and swollen colon at 30 mg/kg, ip measured within 24 hrs by necroscopic analysis; type: organism-based; set-up: dose 30 mg/kg, route intraperitoneal; settings: in vivo
[9] = test system: Mus musculus; assay: Toxicity in BALB/c mouse assessed as mortality at 30 mg/kg, ip measured within 24 hrs; type: organism-based; set-up: dose 30 mg/kg, route intraperitoneal; settings: in vivo
[10] = test system: Leishmania amazonensis; assay: Antileishmanial activity against amastigote form of Leishmania amazonensis expressing beta-lactamase infected in CD1 mouse macrophages after 72 hrs by nitrocefin-based spectrophotometric analysis; type: functional, organism-based; how it was run: as §2
[11] = test system: Mus musculus; assay: Toxicity in BALB/c mouse assessed as tremors at 30 mg/kg/day, ip measured from day 2 to 3; type: organism-based; set-up: route intraperitoneal; settings: in vivo
[12] = test system: Mus musculus; assay: Toxicity in BALB/c mouse assessed as hyperactivity at 30 mg/kg/day, ip measured from day 2 to 3; type: organism-based; set-up: route intraperitoneal; settings: in vivo
[13] = test system: Mus musculus; assay: Toxicity in BALB/c mouse assessed as adverse effects at 30 mg/kg/day, ip administered for 5 days; type: organism-based; set-up: route intraperitoneal; settings: in vivo, 120 h
[14] = test system: Leishmania donovani; assay: Antileishmanial activity against promastigote form of Leishmania donovani LV82 infected in BALB/c mouse assessed as reduction in liver parasitemia at 30 mg/kg/day, ip administered for 5 days starting 1 week post-infection measured after 2 weeks relative to untreated control; type: functional; set-up: scale not given: the % may be the effect or the level left; settings: route intraperitoneal; how it was run: as §1

Compound | IC50 [3] [nM] | IC50 [4] [nM] | selectivity ratio [5] | selectivity ratio [6] | IC50 [10] [nM] | Activity [11] | Activity [12] | also measured
CCCCCCCCCCCCCCCCOP(=O)([O-])OCC[N+](C)(C)C [MILTEFOSINE] | – | – | – | – | – | – | – | Activity [1]: 96%
CC(C)Oc1cc(NC(=N)c2ccccn2)ccc1-c1ccc(-c2ccc(NC(=N)c3ccccn3)cc2)o1.CS(=O)(=O)O | 11000 | 5.3 | 2080 | 115 | 93 | – | – | Activity [2]: Toxic; Activity [7]: Toxic; Activity [8]: Toxic; Activity [9]: Toxic
C[C@@H]1[C@H](O)[C@@H](C)/C=C/C=C/C=C/C=C/C=C/C=C/C=C/[C@H](O[C@@H]2O[C@H](C)[C@@H](O)[C@H](N)[C@@H]2O)C[C@@H]2O[C@](O)(C[C@@H](O)C[C@@H](O)[C@H](O)CC[C@@H](O)C[C@@H](O)CC(=O)O[C@H]1C)C[C@H](O)[C@H]2C(=O)O [AMPHOTERICIN B] | – | 45 | – | – | – | – | – | –
CC(C)Oc1cc(NC(=N)c2ccccn2)ccc1-c1ccc(-c2ccc(NC(=N)c3ccccn3)cc2F)o1.CS(=O)(=O)O | 27000 | 150 | 180 | 142 | 190 | Toxic | Toxic | –
CC(C)Oc1cc(-c2ccc(-c3ccc(NC(=N)c4ccccn4)c(OC(C)C)c3)o2)ccc1NC(=N)c1ccccn1.CS(=O)(=O)O | 10000 | 26 | 385 | – | 290 | – | – | Activity [13]: Non-toxic; Activity [14]: 32%
CS(=O)(=O)O.Cc1cc(NC(=N)c2ccccn2)ccc1-c1ccc(-c2ccc(NC(=N)c3ccccn3)cc2OC(C)C)o1 | 13000 | 21 | 619 | 265 | 49 | Toxic | Toxic | –
COc1cc([C@@H]2c3cc4c(cc3[C@H](O)[C@H]3COC(=O)[C@H]23)OCO4)cc(OC)c1OC [PODOFILOX] | 18 | – | – | – | – | – | – | –
COc1cc(NC(=N)c2ccccn2)ccc1-c1ccc(-c2ccc(NC(=N)c3ccccn3)cc2OC(C)C)o1.CS(=O)(=O)O | 14000 | 7 | 2000 | 127 | 110 | Toxic | Toxic | –
